Experimental data: ChEMBL document CHEMBL1137574, “Synthesis and structure-activity relationship for a novel class of potent and selective carbamate-based inhibitors of hormone selective lipase with acute in vivo antilipolytic effects” (J Med Chem, 2007)
pIC50: −log10 of the molar value. Activity calls are given as the source filed them. The rule behind the calls is not given here.

Columns and labels:
Cholinesterase = Cholinesterase (Homo sapiens, UniProt P06276); assay: Inhibition of butyrylcholine esterase
[1] = target: T1, Pancreatic triacylglycerol lipase (Homo sapiens) (UniProt P16233); assay: Inhibition of Pancreatic lipase
T1 sequence (whole entry): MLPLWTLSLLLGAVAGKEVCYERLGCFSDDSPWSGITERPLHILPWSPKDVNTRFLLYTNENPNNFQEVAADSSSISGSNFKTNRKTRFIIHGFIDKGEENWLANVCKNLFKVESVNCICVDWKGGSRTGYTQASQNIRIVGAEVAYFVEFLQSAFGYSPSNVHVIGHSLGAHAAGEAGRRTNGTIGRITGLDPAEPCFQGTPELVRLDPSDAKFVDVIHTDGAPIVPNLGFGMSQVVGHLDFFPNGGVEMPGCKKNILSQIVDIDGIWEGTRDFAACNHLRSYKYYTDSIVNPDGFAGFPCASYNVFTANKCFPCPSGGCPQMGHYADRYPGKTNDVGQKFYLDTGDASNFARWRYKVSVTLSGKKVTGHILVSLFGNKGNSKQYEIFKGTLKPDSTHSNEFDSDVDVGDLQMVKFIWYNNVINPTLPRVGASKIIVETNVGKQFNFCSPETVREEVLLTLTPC
Summary of the method: (§1)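 Lipase inhibition (pancreatic, bovine lipoprotein, human hepatic) used a fluorochrome (NBD)-labelled triacylglyceride substrate. Inhibitor at six concentrations, 5-fold dilutions from a maximum of 100 µM, each point the mean of two measurements. IC50 from sigmoidal variable-slope nonlinear regression.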

[2] = target: T2, Lipoprotein lipase (Bos taurus) (UniProt P11151); assay: Inhibition of bovin lipoprotein lipase; summary of the method: as §1
T2 sequence (whole entry): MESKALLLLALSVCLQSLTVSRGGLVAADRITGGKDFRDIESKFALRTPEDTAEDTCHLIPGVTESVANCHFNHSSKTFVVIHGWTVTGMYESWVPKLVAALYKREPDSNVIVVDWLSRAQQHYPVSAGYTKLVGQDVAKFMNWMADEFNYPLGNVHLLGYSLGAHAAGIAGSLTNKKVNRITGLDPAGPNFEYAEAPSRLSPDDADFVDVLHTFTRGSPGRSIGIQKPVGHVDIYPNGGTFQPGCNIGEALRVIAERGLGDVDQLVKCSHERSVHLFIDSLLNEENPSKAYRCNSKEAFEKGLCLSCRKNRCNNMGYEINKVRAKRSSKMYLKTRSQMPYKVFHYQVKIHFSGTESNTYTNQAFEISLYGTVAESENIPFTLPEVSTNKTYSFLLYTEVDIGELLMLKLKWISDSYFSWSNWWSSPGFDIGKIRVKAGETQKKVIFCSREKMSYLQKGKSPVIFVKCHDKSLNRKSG

[3] = Drug level in Sprague-Dawley rat at 10 mg/kg, po after 1 hr; assay type: ADME, organism-based; set-up: dose 10 mg/kg, route oral; details: in vivo, read-out: Drug uptake
Summary of the method: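 Overnight-fasted male Sprague-Dawley rats received 10 mg/kg p.o. (n = 4). Plasma from orbital blood was collected into EDTA/NaF tubes, stored at -80 °C, and drug measured by turbulent-flow chromatography–MS/MS against plasma calibration curves (10-3000 ng/mL).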

Cytochrome P450 1A2 = target: T3, Cytochrome P450 1A2 (Homo sapiens, UniProt P05177); assay: Inhibition of CYP1A2 in human liver microsome; assay type: ADME; details: microsomes
T3 sequence (P05177 whole entry): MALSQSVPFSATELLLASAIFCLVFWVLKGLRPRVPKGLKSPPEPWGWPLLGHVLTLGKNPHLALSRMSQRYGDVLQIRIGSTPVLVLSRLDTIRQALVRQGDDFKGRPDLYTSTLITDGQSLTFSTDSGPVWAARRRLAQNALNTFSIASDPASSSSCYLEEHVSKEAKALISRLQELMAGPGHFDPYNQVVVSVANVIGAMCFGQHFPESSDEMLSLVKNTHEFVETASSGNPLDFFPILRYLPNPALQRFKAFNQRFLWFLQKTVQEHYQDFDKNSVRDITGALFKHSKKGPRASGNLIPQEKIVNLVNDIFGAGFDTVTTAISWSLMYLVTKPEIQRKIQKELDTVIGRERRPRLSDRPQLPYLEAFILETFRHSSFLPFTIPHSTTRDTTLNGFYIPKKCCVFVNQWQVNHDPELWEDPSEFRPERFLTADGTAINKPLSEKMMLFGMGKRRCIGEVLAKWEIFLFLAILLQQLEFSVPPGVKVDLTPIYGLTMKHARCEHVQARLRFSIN
Summary of the method: (§2)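 Pooled human liver microsomes (0.1 mg, ≥15 donors) incubated 10 min at 37 °C with 1 mM NADPH and test compound at 20 µM, in triplicate. Substrates at Km: CYP1A2, 14C-phenacetin 40 µM; CYP2D6, 14C-dextromethorphan 3 µM. Conversion read by charcoal extraction then scintillation counting of the supernatant.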

Cytochrome P450 2D6 = Cytochrome P450 2D6 (Homo sapiens, UniProt P10635); assay: Inhibition of CYP2D6 in human liver microsome; assay type: ADME; details: microsomes; summary of the method: as §2
Cytochrome P450 2C9 = Cytochrome P450 2C9 (Homo sapiens, UniProt P11712); assay: Inhibition of CYP2C9 in human liver microsome; assay type: ADME; details: microsomes
Homo sapiens = organism: Homo sapiens; assay: Inhibition of butyrylcholine lipase
Rattus norvegicus [4] = assay: Antilipolytic activity in Sprague-Dawley rat at 10 mg/kg, po; assay type: ADME, organism-based; set-up: dose 10 mg/kg, route oral; details: in vivo
Summary of the method: (§3)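 Male Sprague-Dawley rats, 12 weeks old, fasted overnight; single 10 mg/kg p.o. dose (n = 4 per group; vehicle n = 8). Orbital plexus blood under isoflurane taken at baseline (0.5 h predose) and 1, 3 and 5 h postdose into EDTA tubes with 0.1% NaF. Plasma glycerol measured on an automated analyzer as the antilipolytic endpoint.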

Rattus norvegicus [5] = assay: Reduction of glycerol in Sprague-Dawley rat at 10 mg/kg, po; assay type: ADME, organism-based; set-up: dose 10 mg/kg, route oral; scale not given: the % may be the effect or the level left; details: in vivo; summary of the method: as §3

Chain of Cholinesterase (P06276 whole entry): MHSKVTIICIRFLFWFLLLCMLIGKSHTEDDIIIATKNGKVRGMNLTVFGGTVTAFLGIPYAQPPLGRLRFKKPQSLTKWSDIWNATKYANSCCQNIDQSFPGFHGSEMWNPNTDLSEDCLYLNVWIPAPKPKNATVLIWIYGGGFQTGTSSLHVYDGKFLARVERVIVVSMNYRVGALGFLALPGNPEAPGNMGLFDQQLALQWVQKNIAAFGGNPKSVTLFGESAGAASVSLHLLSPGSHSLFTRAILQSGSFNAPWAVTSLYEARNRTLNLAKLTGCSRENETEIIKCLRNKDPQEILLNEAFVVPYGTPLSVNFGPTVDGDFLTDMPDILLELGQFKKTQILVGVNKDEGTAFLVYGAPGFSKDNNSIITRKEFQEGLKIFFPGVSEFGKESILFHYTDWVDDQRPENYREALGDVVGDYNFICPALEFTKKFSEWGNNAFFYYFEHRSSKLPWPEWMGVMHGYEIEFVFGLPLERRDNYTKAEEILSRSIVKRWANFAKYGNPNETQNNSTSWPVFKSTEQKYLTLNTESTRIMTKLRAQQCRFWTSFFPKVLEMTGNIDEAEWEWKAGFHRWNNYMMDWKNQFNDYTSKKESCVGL
Chain of Cytochrome P450 2D6 (P10635 whole entry): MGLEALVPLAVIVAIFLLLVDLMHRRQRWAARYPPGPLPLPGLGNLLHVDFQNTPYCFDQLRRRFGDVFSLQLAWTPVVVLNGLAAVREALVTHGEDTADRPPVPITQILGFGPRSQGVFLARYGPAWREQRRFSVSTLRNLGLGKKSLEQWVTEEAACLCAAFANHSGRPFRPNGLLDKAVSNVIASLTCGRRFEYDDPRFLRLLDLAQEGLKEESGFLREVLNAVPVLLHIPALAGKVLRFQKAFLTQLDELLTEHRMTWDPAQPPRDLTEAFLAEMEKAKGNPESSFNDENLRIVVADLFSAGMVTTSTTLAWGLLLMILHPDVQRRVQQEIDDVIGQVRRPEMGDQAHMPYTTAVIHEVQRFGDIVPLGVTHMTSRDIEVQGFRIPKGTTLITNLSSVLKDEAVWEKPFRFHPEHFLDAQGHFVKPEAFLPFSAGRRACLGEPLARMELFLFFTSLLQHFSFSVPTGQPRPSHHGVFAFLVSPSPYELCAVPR
Chain of Cytochrome P450 2C9 (P11712 whole entry): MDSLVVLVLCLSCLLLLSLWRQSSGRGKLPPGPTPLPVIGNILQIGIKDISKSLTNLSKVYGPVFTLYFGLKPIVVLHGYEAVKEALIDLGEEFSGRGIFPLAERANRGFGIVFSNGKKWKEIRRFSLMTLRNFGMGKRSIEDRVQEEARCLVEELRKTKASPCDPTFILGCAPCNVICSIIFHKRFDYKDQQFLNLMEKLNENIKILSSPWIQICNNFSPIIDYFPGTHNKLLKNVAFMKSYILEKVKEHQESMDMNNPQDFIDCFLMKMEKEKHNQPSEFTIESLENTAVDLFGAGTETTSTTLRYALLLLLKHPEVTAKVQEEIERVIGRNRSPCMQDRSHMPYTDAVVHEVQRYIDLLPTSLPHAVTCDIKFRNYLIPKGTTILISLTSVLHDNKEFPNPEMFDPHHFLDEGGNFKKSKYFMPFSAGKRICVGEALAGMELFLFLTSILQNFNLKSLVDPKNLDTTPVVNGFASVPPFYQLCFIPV

Row | Compound | pIC50 (Cholinesterase) | Activity [1] | Activity [2] | concentration at 1 h [3] [ng/mL] | Activity (Cytochrome P450 1A2) | Activity (Cytochrome P450 2D6) | Activity (Cytochrome P450 2C9) | Activity (Homo sapiens) | Activity (Rattus norvegicus [4]) | Activity (Rattus norvegicus [5]) [%]
1 | O=C(Oc1ccc(Oc2ccc(C(F)(F)F)cn2)cc1)N1CCC(CO)CC1 | < 4.30 | inactive | inactive | 379 | Not Active | Not Active | Not Active | inactive | Active | 59
2 | O=C(Oc1ccc(Oc2ccc(C(F)(F)F)cn2)cc1)N1CCC(O)CC1 | < 4.30 | inactive | inactive | 3200 | Not Active | Not Active | Not Active | inactive | Active | 42
